The source made the active and inactive calls. The rule behind the calls is not given here.
Columns and labels:
[1] = Metabolic stability in rat liver microsomes assessed as parent compound remaining at 3 uM incubated for 15 mins by LC-MS analysis; type: ADME, Microsome; conditions: for remaining at 0.25 h, 3 µM: liver microsomes, read-out: Stability
In short: (§1)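 Liver microsomes incubated with compound at 3 μM for 15 min. Parent compound remaining was quantified by LC-MS.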

[2] = target: T1, Sodium- and chloride-dependent glycine transporter 1 (Homo sapiens, UniProt P48067); assay: Inhibition of glycine transporter-1B in human JAR cells assessed as reduction in [14C]glycine uptake preincubated for 10 mins followed by [14C]glycine addition measured after 3 hrs by scintillation proximity assay; type: cell-based
T1 sequence (P48067 whole entry): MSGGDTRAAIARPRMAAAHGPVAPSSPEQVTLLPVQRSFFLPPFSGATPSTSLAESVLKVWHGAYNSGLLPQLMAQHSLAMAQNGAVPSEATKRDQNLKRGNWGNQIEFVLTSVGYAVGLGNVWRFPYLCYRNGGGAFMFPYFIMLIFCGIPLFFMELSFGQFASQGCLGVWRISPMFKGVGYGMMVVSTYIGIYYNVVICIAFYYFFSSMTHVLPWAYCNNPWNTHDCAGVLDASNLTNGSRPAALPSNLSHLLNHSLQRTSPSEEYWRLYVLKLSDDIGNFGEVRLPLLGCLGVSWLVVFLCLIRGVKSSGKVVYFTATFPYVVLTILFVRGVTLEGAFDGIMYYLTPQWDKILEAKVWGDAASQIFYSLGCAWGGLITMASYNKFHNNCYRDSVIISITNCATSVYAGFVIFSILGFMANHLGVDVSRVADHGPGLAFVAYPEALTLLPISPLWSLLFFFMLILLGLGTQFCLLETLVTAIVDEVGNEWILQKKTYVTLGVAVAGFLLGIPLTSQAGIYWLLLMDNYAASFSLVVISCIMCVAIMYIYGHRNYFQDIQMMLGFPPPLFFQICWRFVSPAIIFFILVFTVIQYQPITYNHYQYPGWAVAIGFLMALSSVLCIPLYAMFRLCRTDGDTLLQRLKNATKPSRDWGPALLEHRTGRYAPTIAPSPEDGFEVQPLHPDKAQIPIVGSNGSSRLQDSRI
In short: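 Whole-cell SPA in JAR cells, which endogenously express hGlyT-1b. Cells (50,000 per well) were attached overnight in RPMI/10% FBS at 37 °C, 5% CO₂. [¹⁴C]glycine was then added and incubated 3 h at 37 °C. The assay window was set with unlabeled glycine. A reference standard ran on each plate. IC₅₀ values are means of n ≥ 2.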

[3] = Metabolic stability in human liver microsomes assessed as parent compound remaining at 3 uM incubated for 15 mins by LC-MS analysis; type: ADME, Microsome; conditions: for remaining at 0.25 h, 3 µM: liver microsomes, read-out: Stability; for Stability: microsomes, 0.25 h, 3 µM; in short: as §1
[4] = target: T2, Sodium- and chloride-dependent glycine transporter 2 (Homo sapiens, UniProt Q9Y345); assay: Inhibition of human glycine transporter-2 expressed in HEK293 cells assessed as reduction in [14C]glycine uptake preincubated for 10 mins followed by [14C]glycine addition measured after 3 hrs by scintillation proximity assay; type: cell-based
T2 sequence (Q9Y345 whole entry): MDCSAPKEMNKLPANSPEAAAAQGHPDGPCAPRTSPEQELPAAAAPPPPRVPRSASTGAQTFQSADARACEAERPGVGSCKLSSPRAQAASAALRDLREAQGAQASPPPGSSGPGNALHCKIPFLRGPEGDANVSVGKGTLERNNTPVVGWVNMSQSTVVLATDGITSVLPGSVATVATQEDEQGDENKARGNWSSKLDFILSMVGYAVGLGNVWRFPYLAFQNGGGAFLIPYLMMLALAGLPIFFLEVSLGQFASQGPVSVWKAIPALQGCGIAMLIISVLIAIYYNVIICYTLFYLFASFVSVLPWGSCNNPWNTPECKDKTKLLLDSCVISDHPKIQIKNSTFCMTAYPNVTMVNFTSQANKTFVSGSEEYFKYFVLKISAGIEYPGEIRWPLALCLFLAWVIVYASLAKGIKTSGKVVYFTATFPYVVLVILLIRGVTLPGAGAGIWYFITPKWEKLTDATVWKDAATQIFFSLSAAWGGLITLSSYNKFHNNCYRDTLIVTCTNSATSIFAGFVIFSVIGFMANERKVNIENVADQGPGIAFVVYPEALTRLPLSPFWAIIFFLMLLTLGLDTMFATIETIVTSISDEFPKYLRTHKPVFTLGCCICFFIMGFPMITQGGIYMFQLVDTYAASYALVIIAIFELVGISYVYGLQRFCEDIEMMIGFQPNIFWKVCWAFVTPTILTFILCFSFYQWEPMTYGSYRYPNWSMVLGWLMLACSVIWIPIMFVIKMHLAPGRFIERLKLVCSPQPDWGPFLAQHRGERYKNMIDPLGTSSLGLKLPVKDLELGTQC
In short: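 HEK293 cells stably transfected with GlyT-2 (Geneticin-selected polyclonal population) were plated on poly-L-lysine-coated plates in DMEM/10% FBS and incubated overnight. The [¹⁴C]glycine uptake SPA was then run as for JAR cells: uptake buffer, 10 min room-temperature preincubation, 3 h incubation at 37 °C.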

[5] = Intrinsic clearance in human liver microsomes at 3 uM incubated up to 60 mins by LC-MS analysis; type: ADME, Microsome; conditions: read-out: CLH
In short: (§2)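 Liver microsomes with a cofactor regeneration system and compound at 3 μM, incubated at 37 °C. Reactions were stopped at 0, 5, 15, 30, 45 and 60 min, in duplicate. Compound remaining was measured by LC-MS. ln(%remaining) was plotted against time, and the slope was normalized to protein to give CL_int. Testosterone at 10 μM served as control.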

[6] = Intrinsic clearance in rat liver microsomes at 3 uM incubated up to 60 mins by LC-MS analysis; type: ADME, Microsome; conditions: read-out: CLH; in short: as §2
Cynomolgus monkey [7] = assay: In vivo inhibition of glycine transporter-1 in cynomolgus monkey assessed as increase in CSF glycine level at 0.3 to 10 mg/kg, po measured at 2 to 4 hrs post dose by LC-MS/MS analysis; type: functional, organism-based; conditions: Macaca fascicularis
In short: (§3)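 Cynomolgus monkeys, n = 3 per group, given oral doses of 0.4, 1.5, 4.7 or 15.7 μmol/kg. Vehicle was 5% Solutol / 20% Captisol in 25 mM PBS, pH 2. CSF (about 0.30 mL) was drawn through subcutaneous ports with a sterile Huber needle predose and at 0.5, 1, 2, 3, 4, 8, 12 and 24 h. Matched blood was taken at each time. Mean ± SD.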

Cynomolgus monkey [8] = assay: In vivo inhibition of glycine transporter-1 in cynomolgus monkey assessed as increase in CSF glycine level at 0.3 to 10 mg/kg, po measured at 24 hrs post dose by LC-MS/MS analysis; type: functional, organism-based; conditions: Macaca fascicularis; in short: as §3
[9] = target: T3, Sodium- and chloride-dependent glycine transporter 1 (Homo sapiens) (UniProt P48067); assay: Competitive inhibition of glycine transporter-1 (unknown origin) expressed in HEK293 cells at 12 to 108 nM in presence of [3H]glycine by scintillation proximity assay; type: cell-based
T3 sequence (whole entry): T1 sequence (P48067 whole entry)
In short: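 Whole-cell SPA glycine transport with transfected HEK-293 cells expressing GlyT-1. Increasing [³H]-glycine concentrations were run at several fixed inhibitor concentrations to derive B_max and K_d for glycine and judge the binding mode.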

Compound | remaining at 0.25 h, 3 µM [1] [%] | IC50 [2] [nM] | remaining at 0.25 h, 3 µM [3] [%] | IC50 [4] [nM] | also measured
Cn1cnc(S(=O)(=O)N2CCN(C3(CNC(=O)c4c(F)cccc4F)CCC(F)(F)CC3)CC2)c1 | 92 | 18.3 | 72 | > 75000 | 
CCCS(=O)(=O)N1CCN(C2(CNC(=O)c3ccc(C(F)(F)F)cc3Cl)CCC(F)(F)CC2)CC1 |  | 12.6 |  |  | microsomal CLint at 3 µM [5]: 16 µL/min/mg; microsomal CLint at 3 µM [6]: 11 µL/min/mg
Cn1cc(S(=O)(=O)N2CCN(C3(CNC(=O)c4c(F)cccc4F)CCC(F)(F)CC3)CC2)nn1 | 95 | 5.1 | 64 |  | 
CC(NC(=O)c1ccc(C(F)(F)F)cc1Cl)C1(N2CCN(S(=O)(=O)c3cn(C)nn3)CC2)CCC(F)(F)CC1.Cl (racemic) |  | 1.03 |  |  | Stability ([1]; microsomes, 0.25 h, 3 µM): 66%; Stability [3]: 54%
Cn1cc(S(=O)(=O)N2CCN(C3(CNC(=O)c4ccc(Cl)cc4Cl)CCCCC3)CC2)nn1 |  | 1.54 | 0 | > 75000 | 
CCCS(=O)(=O)N1CCN(C2(CNC(=O)c3c(C)cc(F)cc3OC)CCC(F)(F)CC2)CC1 |  | 28.5 |  | > 75000 | 
Cn1cnc(S(=O)(=O)N2CCN(C3(CNC(=O)c4c(Cl)cccc4OC(F)(F)F)CCC(F)(F)CC3)CC2)c1 | 91 | 1.49 | 9.2 | > 75000 | 
Cn1cc(S(=O)(=O)N2CCN(C3(CNC(=O)c4ccc(C(F)(F)F)cc4C(F)(F)F)CCC(F)(F)CC3)CC2)nn1 | 95 | 0.733 | 64 |  | 
Cn1cnc(S(=O)(=O)N2CCN(C3(CNC(=O)c4c(Cl)cccc4Cl)CCC(F)(F)CC3)CC2)c1 | 94 | 5.56 | 22 | > 75000 | 
Cn1cc(S(=O)(=O)N2CCN(C3(CNC(=O)c4ccc(F)cc4Cl)CCC(F)(F)CC3)CC2)nn1 | 100 | 1.14 | 69 |  | 
Cn1cc(S(=O)(=O)N2CCN(C3(CNC(=O)c4c(Cl)cccc4Cl)CCC(F)(F)CC3)CC2)nn1 | 91 | 1.27 | 33 | > 75000 | 
Cn1cnc(S(=O)(=O)N2CCN(C3(CNC(=O)c4ccc(C(F)(F)F)cc4Cl)CCC(F)(F)CC3)CC2)c1 | 90 | 2.35 | 60 | > 75000 | 
Nc1cccc(Cl)c1C(=O)NCC1(N2CCN(S(=O)(=O)Cc3ccccc3)CC2)CCCCC1 |  | 9360 |  | > 75000 | 
Cn1cc(S(=O)(=O)N2CCN(C3(CNC(=O)c4ccc(Cl)cc4Cl)CCCCC3)CC2)cn1 |  | 146 |  | > 75000 | 
Cn1cc(S(=O)(=O)N2CCN(C3(CNC(=O)c4ccc(Cl)cc4Cl)CCC(F)(F)CC3)CC2)nn1 | 80 | 1.24 | 46 |  | 
Cn1cnc(S(=O)(=O)N2CCN(C3(CNC(=O)c4ccc(Cl)cc4Cl)CCC(F)(F)CC3)CC2)c1 | 88 | 5.29 | 30 | > 75000 | 
Cn1cnc(S(=O)(=O)N2CCN(C3(CNC(=O)c4ccc(F)cc4Cl)CCC(F)(F)CC3)CC2)c1 | 100 | 5.09 | 85 |  | 
CC(C)CS(=O)(=O)N1CCN(C2(CNC(=O)c3c(N)cccc3Cl)CCCCC2)CC1 |  |  |  | > 75000 | 
CCCS(=O)(=O)N1CCN(C2(CNC(=O)c3ccc(C(F)(F)F)cc3C(F)(F)F)CCC(F)(F)CC2)CC1 |  | 8.4 |  | > 75000 | microsomal CLint at 3 µM [5]: 19 µL/min/mg; microsomal CLint at 3 µM [6]: 4.9 µL/min/mg
CCCS(=O)(=O)N1CCN(C2(CNC(=O)c3ccc(F)cc3Cl)CCC(F)(F)CC2)CC1 |  | 38.4 |  | > 75000 | 
Cn1cc(S(=O)(=O)N2CCN(C3(CNC(=O)c4c(Cl)cccc4OC(F)(F)F)CCC(F)(F)CC3)CC2)nn1 | 87 | 0.726 | 24 | > 75000 | 
CCCS(=O)(=O)N1CCN(C2(CNC(=O)c3c(Cl)cccc3OC(F)(F)F)CCC(F)(F)CC2)CC1 |  | 29 |  | > 75000 | 
CC(NC(=O)c1ccc(C(F)(F)F)cc1Cl)C1(N2CCN(S(=O)(=O)c3cn(C)nn3)CC2)CCC(F)(F)CC1.Cl (single isomer, unassigned; (-)) |  |  |  |  | Stability [3]: 51%
CCCS(=O)(=O)N1CCN(C2(CNC(=O)c3c(Cl)cccc3Cl)CCC(F)(F)CC2)CC1 |  | 42.4 |  | > 75000 | microsomal CLint at 3 µM [5]: 3.8 µL/min/mg; microsomal CLint at 3 µM [6]: 4.3 µL/min/mg
CC(NC(=O)c1ccc(C(F)(F)F)cc1Cl)C1(N2CCN(S(=O)(=O)c3cn(C)nn3)CC2)CCC(F)(F)CC1 (single isomer, unassigned; (+)) |  |  |  |  | inhibition (Cynomolgus monkey [7]): Active; inhibition (Cynomolgus monkey [8]): inactive; inhibition [9]: Active

From ChEMBL document CHEMBL4428077, “Synthesis and Biological Evaluation of N-((1-(4-(Sulfonyl)piperazin-1-yl)cycloalkyl)methyl)benzamide Inhibitors of Glycine Transporter-1” (J Med Chem, 2016)
